Paper PMC7641989 (Nature biotechnology, 2020)
Where a SMILES comes first, the peptide text is derived from it. [ ]: non-standard residue; d: D form.

Columns and labels:
[1] = system: gut microbiota from cecum of WD-fed LDLr-/- mice; assay: In vitro en masse gut microbiota screening assay; type: cell-based, mouse; settings: en masse screen, result in words
Outline: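 Cecal contents came from female LDLr-/- mice (8–10 weeks) fed WD for two weeks, pooled from 3 co-housed mice, with all steps anaerobic. The PBS suspension was diluted 1:12.5 in Chopped Meat Carbohydrate Broth and dosed with test compound at a final 16 or 64 µM. Ampicillin (4 µg/mL) and chloramphenicol (8 µg/mL) were controls. Samples ran 20 h at 37 °C with hourly OD600, then 16S sequencing gave genus-level Shannon diversity and the Bacteroidetes:Firmicutes ratio.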

WD-fed LDLr-/- mice [2] = assay: Plasma total cholesterol in peptide-treated WD-fed mice; type: in vivo, mouse
Outline: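 Western-diet-fed LDLr-/- mice received test compound at 180 µM in drinking water (PBS pH 7.4, 1% sucrose; vehicle controls) starting with the diet switch. Plasma total cholesterol was measured enzymatically at the two-week blood draw. Results given as mean ± SD.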

WD-fed LDLr-/- mice [3] = assay: Analysis of atherosclerosis; type: in vivo, mouse; settings: completion of the 10-week study, en face staining, vs vehicle
Outline: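 LDLr-/- mice, moved from chow to Western diet (15.8% fat, 1.25% cholesterol, no cholate) at 8–12 weeks, given test compound at 180 µM in drinking water (PBS pH 7.4, 1% sucrose; vehicle alone for controls) for 10 weeks. Lesions assessed by en face staining of the entire aorta and by aortic root sectioning. n=8 treated, 18 vehicle; mean ± SD, one-way ANOVA with Dunnett test.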

[4] = Pharmacokinetics, LC-MS SIM quantitation in plasma; type: in vivo, mouse; settings: pharmacokinetic and excretion studies, result in words
[5] = LC-MS SIM quantitation of peptide levels in feces; type: in vivo, mouse; settings: pharmacokinetic and excretion studies, result in words
Outline: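 Intact test compound was measured in extracted feces by LC-MS selected ion monitoring of the parent ions. Standard curves came from two independent extractions. Fecal samples were taken at week 5 (n=4 mice per group) and measured in duplicate. Daily dry fecal output was weighed over 24 h in individually housed mice. Expected maximum fecal level was calculated from the 0.18 mM drinking-water concentration, water intake and fecal output.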

WD-fed LDLr-/- mice [6] = assay: In vivo safety during 10-week daily oral dosing; set-up: species or system mouse
Outline: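 Mice were weaned at 4 weeks and fed chow, then switched at 8–12 weeks to Western diet for 10 weeks. Test compound was dissolved by sonication in PBS (pH 7.4) with 1% sucrose, given ad libitum in drinking water at 180 µM and refreshed daily or every other day. Vehicle controls received PBS/1% sucrose. Liver enzyme activities in plasma were measured by enzymatic assays.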

[7] = 10 weeks daily oral administration, n=7 treated mice

Compound | remodeling of the microbiota community in vitro [1] | reduction of plasma total cholesterol compared to the untreated WD group (WD-fed LDLr-/- mice [2]; two-week time point, oral in drinking water, ~35 mg/kg/day) [%] | reduction of whole aorta atherosclerotic lesion area (WD-fed LDLr-/- mice [3]) [%] | oral systemic bioavailability [4] | stability in the gut [5] | signs of discomfort or toxicity (WD-fed LDLr-/- mice [6]; 10-week daily-dosing regimen, ad libitum in the drinking water, ~35 mg/kg/day) | liver weights and spleen weights (WD-fed LDLr-/- mice [6]; [7]) | plasma levels of ALT and AST (WD-fed LDLr-/- mice [6]; [7]) | body weights (WD-fed LDLr-/- mice [6]; during the 10-week treatment, n=7 treated mice) | total plasma cholesterol compared to vehicle controls (WD-fed LDLr-/- mice [2]; 2-wk timepoint, oral dosing, result in words)
CC(C)C[C@@H]1NC(=O)[C@@H](Cc2c[nH]c3ccccc23)NC(=O)[C@H](CCCCN)NC(=O)[C@@H](Cc2c[nH]cn2)NC(=O)[C@H](CO)NC(=O)[C@@H](Cc2c[nH]cn2)NC(=O)[C@H](CCCCN)NC(=O)[C@@H](Cc2c[nH]c3ccccc23)NC1=O [peptide 1] (cyclo([dW]L[dW]K[dH]S[dH]K)) | did remodel the microbiota community in vitro | 37 | 37 | non-absorbable (lack oral systemic bioavailability) | remain largely intact throughout the gut | no signs of discomfort or toxicity | did not significantly differ from vehicle controls | did not significantly differ from vehicle controls | did not differ from vehicle controls | –
NC(=O)CC[C@@H]1NC(=O)[C@@H](Cc2c[nH]cn2)NC(=O)[C@H](Cc2c[nH]cn2)NC(=O)[C@@H](CCC(N)=O)NC(=O)[C@H](Cc2ccc(O)cc2)NC(=O)[C@@H](Cc2c[nH]c3ccccc23)NC(=O)[C@H](Cc2c[nH]c3ccccc23)NC(=O)[C@@H](Cc2ccccc2)NC1=O [peptide 15] (cyclo(H[dH]Q[dF]W[dW]Y[dQ])) | remodeled the gut microbiota in vitro, but not toward a CHD-like state | – | – | – | – | – | – | – | – | did not reduce plasma total cholesterol levels
